Source: ChEMBL document CHEMBL4385593, “Design, synthesis and biological evaluation of novel benzothiadiazine derivatives as potent PI3Kδ-selective inhibitors for treating B-cell-mediated malignancies” (Eur J Med Chem, 2019)

What was measured:
[1] = species: Homo sapiens; assay: Selectivity ratio of IC50 for His-tagged recombinant human full length PI3K p110alpha/p85alpha to IC50 for His-tagged recombinant human PI3K p110delta/p85alpha
[2] = biological target: Phosphatidylinositol 4,5-bisphosphate 3-kinase catalytic subunit beta isoform (Homo sapiens, UniProt P42338); assay: Inhibition of His6-tagged recombinant full length human N-terminal PI3Kbeta expressed in baculovirus infected Sf21 cells using lipid substrate incubated for 2 hrs by ADP-Glo assay
[3] = biological target: PI3-kinase p110-delta/p85-alpha (Homo sapiens, UniProt O00329); assay: Inhibition of His-tagged recombinant human PI3K p110delta/p85alpha using lipid substrate incubated for 2 hrs by ADP-Glo assay; format: protein-complex assay
[4] = test system: SU-DHL-6; assay: Growth inhibition of human SU-DHL6 cells incubated for 72 hrs by CellTiter-Glo assay; format: functional; conditions: SU-DHL-6, 72 h
Outline: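 SU-DHL-6 cells were seeded at 1 × 10^4 per well and exposed to compound or medium alone for 72 h. Viability was measured by CellTiter-Glo luminescence, and GI50 was derived by curve fitting.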

[5] = biological target: PI3-kinase p110-alpha/p85-alpha (Homo sapiens, UniProt P42336); assay: Inhibition of His-tagged recombinant human full length PI3K p110alpha/p85alpha expressed in baculovirus expression system using lipid substrate incubated for 60 mins by kinase-Glo reagent based luminescence assay
[6] = biological target: Phosphatidylinositol 4,5-bisphosphate 3-kinase catalytic subunit gamma isoform (Homo sapiens, UniProt P48736); assay: Inhibition of His-tagged recombinant human full length PI3K p110gamma expressed in baculovirus expression system using lipid substrate incubated for 2 hrs by ADP-Glo assay
[7] = species: Homo sapiens; assay: Selectivity ratio of IC50 for His6-tagged recombinant full length human N-terminal PI3Kbeta to IC50 for His-tagged recombinant human PI3K p110delta/p85alpha
[8] = species: Homo sapiens; assay: Selectivity ratio of IC50 for His-tagged recombinant human full length PI3K p110gamma to IC50 for His-tagged recombinant human PI3K p110delta/p85alpha
[9] = Half life in Sprague-Dawley rat at 2 mg/kg, iv by LC/MS/MS analysis; format: ADME, organism-based; conditions: in vivo
Outline: (§1)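 Male SD rats, three per group, dosed iv at 2 mg/kg or orally at 10 mg/kg. iv dose was a 0.4 mg/mL solution in 5% DMSO/10% Solutol/10% EtOH/75% saline. Oral dose was a 1 mg/mL suspension in 2% DMSO/98% MC (0.5%). Terminal orbital blood was taken into EDTA-2K under isoflurane at set time points. Plasma levels were measured by LC/MS/MS.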

[10] = AUC (0 to t) in Sprague-Dawley rat at 2 mg/kg, iv by LC/MS/MS analysis; format: ADME, organism-based; conditions: in vivo; outline: as §1
[11] = Volume of distribution at steady state in Sprague-Dawley rat at 2 mg/kg, iv by LC/MS/MS analysis; format: ADME, organism-based; conditions: in vivo, read-out: Vdss; outline: as §1
[12] = Clearance in Sprague-Dawley rat at 2 mg/kg, iv by LC/MS/MS analysis; format: ADME, organism-based; conditions: in vivo
[13] = Cmax in Sprague-Dawley rat at 10 mg/kg, po by LC/MS/MS analysis; format: ADME, organism-based; parameters: dose 10 mg/kg, route oral; conditions: in vivo; outline: as §1
[14] = AUC (0 to t) in Sprague-Dawley rat at 10 mg/kg, po by LC/MS/MS analysis; format: ADME, organism-based; conditions: in vivo; outline: as §1
[15] = Oral bioavailability in Sprague-Dawley rat at 10 mg/kg by LC/MS/MS analysis; format: ADME, organism-based; conditions: in vivo; outline: as §1
[16] = Half life in Sprague-Dawley rat at 10 mg/kg, po by LC/MS/MS analysis; format: ADME, organism-based; conditions: in vivo; outline: as §1

Chain of Phosphatidylinositol 4,5-bisphosphate 3-kinase catalytic subunit gamma isoform (P48736 whole entry, canonical isoform): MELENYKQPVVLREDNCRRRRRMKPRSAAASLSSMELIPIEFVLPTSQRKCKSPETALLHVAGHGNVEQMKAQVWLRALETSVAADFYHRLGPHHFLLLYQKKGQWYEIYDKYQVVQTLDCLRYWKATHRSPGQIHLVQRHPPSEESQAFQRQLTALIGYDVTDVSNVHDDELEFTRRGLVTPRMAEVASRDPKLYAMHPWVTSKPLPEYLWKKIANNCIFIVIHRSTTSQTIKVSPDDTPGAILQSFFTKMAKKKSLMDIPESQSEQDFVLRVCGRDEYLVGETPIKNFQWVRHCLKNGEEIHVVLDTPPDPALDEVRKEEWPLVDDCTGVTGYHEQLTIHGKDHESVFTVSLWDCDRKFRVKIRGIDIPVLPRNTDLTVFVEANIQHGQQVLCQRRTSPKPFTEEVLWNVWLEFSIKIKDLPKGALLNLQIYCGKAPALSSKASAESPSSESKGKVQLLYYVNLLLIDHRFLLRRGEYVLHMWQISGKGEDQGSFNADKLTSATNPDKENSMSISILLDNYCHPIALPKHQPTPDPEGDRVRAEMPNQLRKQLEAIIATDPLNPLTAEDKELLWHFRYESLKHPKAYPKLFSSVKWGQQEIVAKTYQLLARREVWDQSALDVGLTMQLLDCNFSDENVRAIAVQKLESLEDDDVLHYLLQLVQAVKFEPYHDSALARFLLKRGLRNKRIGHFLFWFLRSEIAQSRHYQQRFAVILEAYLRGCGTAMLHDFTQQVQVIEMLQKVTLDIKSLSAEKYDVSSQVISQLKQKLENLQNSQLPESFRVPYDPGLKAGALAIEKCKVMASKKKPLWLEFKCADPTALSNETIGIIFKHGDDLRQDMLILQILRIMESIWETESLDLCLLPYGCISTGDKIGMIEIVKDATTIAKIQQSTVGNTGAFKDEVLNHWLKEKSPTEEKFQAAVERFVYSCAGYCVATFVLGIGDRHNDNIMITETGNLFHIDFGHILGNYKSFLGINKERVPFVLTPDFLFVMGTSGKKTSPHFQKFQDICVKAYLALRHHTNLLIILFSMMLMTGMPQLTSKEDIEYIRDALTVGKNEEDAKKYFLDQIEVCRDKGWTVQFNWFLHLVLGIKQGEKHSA
Chain of PI3-kinase p110-delta/p85-alpha (P27986 whole entry): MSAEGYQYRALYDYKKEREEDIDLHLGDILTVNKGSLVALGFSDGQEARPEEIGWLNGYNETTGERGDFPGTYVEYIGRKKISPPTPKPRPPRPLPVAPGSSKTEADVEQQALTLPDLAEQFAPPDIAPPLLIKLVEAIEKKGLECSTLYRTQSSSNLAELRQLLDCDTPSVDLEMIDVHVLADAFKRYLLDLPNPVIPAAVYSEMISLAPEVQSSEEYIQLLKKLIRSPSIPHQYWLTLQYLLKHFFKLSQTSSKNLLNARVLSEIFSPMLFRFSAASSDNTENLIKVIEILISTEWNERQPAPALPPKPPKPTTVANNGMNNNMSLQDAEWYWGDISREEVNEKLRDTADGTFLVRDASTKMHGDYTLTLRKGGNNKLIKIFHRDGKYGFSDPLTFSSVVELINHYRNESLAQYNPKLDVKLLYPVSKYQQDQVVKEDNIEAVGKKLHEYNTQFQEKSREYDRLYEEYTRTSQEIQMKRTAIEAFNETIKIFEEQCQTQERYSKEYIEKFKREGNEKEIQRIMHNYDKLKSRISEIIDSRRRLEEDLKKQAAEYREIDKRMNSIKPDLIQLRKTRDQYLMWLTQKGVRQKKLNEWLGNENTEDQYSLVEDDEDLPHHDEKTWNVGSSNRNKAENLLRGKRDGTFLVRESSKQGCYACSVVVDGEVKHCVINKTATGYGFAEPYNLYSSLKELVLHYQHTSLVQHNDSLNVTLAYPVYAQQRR
Chain of PI3-kinase p110-delta/p85-alpha (O00329 whole entry): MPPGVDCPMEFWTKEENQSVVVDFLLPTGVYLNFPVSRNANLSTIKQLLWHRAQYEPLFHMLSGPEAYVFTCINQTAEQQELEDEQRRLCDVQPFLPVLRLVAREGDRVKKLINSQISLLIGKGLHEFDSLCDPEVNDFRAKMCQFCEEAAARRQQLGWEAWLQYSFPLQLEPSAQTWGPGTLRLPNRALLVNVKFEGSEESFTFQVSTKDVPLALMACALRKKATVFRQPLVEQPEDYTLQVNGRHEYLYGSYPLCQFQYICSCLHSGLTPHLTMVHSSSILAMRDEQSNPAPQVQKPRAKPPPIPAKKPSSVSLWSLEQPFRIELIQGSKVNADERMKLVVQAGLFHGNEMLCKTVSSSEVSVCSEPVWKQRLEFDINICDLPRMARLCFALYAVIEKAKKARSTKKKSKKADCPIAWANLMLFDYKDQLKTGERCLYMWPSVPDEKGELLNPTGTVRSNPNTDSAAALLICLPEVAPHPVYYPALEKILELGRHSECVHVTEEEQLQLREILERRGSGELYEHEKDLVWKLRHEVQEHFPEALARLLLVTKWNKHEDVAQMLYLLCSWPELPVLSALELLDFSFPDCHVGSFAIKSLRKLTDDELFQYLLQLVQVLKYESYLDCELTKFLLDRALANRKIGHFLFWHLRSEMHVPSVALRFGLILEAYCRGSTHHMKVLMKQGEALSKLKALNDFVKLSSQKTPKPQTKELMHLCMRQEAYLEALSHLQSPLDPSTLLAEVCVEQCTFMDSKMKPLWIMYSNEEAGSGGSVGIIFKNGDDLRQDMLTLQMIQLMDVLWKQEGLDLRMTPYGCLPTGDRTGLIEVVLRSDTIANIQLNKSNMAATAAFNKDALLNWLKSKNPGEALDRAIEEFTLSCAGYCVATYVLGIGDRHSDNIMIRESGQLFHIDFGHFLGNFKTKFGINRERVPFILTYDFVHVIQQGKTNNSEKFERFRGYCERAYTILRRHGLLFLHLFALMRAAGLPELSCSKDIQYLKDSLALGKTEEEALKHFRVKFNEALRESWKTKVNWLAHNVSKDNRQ
Chain of PI3-kinase p110-alpha/p85-alpha (P27986 whole entry, canonical isoform): as the sequence (P27986 whole entry) above
Chain of PI3-kinase p110-alpha/p85-alpha (P42336 whole entry, canonical isoform): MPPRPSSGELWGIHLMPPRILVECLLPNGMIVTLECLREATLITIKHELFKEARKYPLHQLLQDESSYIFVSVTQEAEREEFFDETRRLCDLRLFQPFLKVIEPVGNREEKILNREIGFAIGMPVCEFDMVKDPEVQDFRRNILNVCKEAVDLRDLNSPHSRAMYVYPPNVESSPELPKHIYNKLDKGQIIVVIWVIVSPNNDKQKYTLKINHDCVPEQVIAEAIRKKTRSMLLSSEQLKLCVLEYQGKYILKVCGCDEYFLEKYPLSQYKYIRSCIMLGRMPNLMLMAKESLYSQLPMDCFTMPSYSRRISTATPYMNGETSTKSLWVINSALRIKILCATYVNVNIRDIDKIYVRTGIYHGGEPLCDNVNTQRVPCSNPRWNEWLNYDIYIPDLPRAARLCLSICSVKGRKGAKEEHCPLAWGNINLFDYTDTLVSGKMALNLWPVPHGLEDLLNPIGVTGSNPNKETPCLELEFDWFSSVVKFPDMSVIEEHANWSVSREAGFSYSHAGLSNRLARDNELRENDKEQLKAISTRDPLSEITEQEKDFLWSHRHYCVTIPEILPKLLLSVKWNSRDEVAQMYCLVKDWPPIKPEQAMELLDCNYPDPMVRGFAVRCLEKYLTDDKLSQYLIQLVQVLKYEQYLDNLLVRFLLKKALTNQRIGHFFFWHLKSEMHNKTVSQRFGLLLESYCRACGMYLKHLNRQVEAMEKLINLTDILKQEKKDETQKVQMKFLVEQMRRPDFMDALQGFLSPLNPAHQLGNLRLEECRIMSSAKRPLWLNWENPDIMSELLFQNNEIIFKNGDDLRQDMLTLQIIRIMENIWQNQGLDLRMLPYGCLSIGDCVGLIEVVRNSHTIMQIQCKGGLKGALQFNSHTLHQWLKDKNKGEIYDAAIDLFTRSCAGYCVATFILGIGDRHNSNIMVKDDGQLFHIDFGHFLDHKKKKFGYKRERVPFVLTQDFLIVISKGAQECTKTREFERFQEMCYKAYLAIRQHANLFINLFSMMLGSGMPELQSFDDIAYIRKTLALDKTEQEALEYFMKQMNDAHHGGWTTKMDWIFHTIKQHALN
Chain of Phosphatidylinositol 4,5-bisphosphate 3-kinase catalytic subunit beta isoform (P42338 whole entry, canonical isoform): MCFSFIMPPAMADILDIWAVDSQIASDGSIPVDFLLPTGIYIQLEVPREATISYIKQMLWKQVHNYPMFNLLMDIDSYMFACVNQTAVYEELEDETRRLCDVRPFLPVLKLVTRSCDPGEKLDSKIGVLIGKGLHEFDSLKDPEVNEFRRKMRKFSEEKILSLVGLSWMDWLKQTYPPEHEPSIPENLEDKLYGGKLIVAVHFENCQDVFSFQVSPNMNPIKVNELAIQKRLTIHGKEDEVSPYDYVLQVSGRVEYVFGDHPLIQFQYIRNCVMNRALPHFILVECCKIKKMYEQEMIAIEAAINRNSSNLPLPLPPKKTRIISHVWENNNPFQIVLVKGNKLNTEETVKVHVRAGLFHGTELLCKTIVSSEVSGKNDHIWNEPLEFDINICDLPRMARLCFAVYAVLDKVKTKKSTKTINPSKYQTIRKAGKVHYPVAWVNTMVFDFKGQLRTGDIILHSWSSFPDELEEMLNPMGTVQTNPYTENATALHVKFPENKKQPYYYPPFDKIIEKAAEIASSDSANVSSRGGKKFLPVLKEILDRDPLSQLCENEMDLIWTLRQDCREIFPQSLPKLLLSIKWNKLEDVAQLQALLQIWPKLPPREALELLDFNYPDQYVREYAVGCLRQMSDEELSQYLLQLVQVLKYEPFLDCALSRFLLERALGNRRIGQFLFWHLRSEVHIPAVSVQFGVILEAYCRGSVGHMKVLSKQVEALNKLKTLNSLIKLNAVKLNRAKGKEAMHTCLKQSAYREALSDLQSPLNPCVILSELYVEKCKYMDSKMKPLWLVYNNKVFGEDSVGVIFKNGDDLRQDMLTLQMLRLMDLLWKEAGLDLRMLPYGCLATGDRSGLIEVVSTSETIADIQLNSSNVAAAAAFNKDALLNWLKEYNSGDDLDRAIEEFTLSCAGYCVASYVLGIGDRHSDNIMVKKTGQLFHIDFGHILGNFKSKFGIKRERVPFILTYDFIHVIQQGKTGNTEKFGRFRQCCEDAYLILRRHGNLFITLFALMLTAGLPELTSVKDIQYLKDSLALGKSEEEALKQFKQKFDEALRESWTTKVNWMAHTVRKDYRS

| SMILES | IC50 [3] [nM] | GI50 [4] [nM] | also measured |
| --- | --- | --- | --- |
| C[C@H](Nc1ncnc2[nH]cnc12)C1=Nc2cccc(Cl)c2S(=O)(=O)N1c1ccccc1 | 4.6 | 33.2 | Ratio IC50 [1]: 791; IC50 [2]: 766 nM; IC50 [5]: 3640 nM; IC50 [6]: 156 nM; Ratio IC50 [7]: 167; Ratio IC50 [8]: 34; half-life [9]: 31.1 min; AUC(0-t) [10]: 1400 ng·h/mL; Vd [11]: 0.853 L/kg; clearance [12]: 25.8 mL/min/kg; Cmax [13]: 643 ng/mL; AUC(0-t) [14]: 2010 ng·h/mL; bioavailability [15]: 29.2%; half-life [16]: 72 min |
| CC(Nc1nc(Cl)nc2[nH]cnc12)C1=Nc2ccccc2S(=O)(=O)N1c1ccccc1 (stereo not drawn) | 1200 | – | – |
| CCC(Nc1ncnc2[nH]cnc12)C1=Nc2ccccc2S(=O)(=O)N1c1ccc(OC)c(OC)c1 (stereo not drawn) | > 3000 | – | – |
| CC(Nc1ncnc2[nH]cnc12)C1=Nc2ccccc2S(=O)(=O)N1c1ccc(F)cc1 (stereo not drawn) | 2000 | – | – |
| CC(Nc1ncnc(N)c1C#N)C1=Nc2ccccc2S(=O)(=O)N1c1ccccc1 (stereo not drawn) | 15 | 3500 | – |
| CC(C1=Nc2ccccc2S(=O)(=O)N1c1ccccc1)n1cnc2c(N)ncnc21 (stereo not drawn) | 68 | 23100 | – |
| CC(C1=Nc2ccccc2S(=O)(=O)N1c1cccnc1)n1cnc2c(N)ncnc21 (stereo not drawn) | 623 | – | – |
| CCC(Nc1ncnc(N)c1C#N)C1=Nc2cccc(F)c2S(=O)(=O)N1c1ccccc1 (stereo not drawn) | 141 | 10500 | – |
| C[C@H](Nc1ncnc(N)c1C#N)C1=Nc2cccc(Cl)c2S(=O)(=O)N1c1ccccc1 | < 0.32 | 15.9 | Ratio IC50 [1]: > 3110; IC50 [2]: 55 nM; IC50 [5]: 996 nM; IC50 [6]: 100 nM; Ratio IC50 [7]: > 172; Ratio IC50 [8]: > 313 |
| C[C@@H](Nc1ncnc2[nH]cnc12)C1=Nc2cccc(Cl)c2S(=O)(=O)N1c1ccccc1 | 62 | 190 | Ratio IC50 [1]: > 81; IC50 [2]: 3990 nM; IC50 [5]: > 5000 nM; IC50 [6]: 1910 nM; Ratio IC50 [7]: 64; Ratio IC50 [8]: 31 |
| CC(=O)O[C@H]1C(=O)[C@@]2(C)[C@H]([C@H](OC(=O)c3ccccc3)[C@]3(O)C[C@H](OC(=O)[C@H](O)[C@@H](NC(=O)c4ccccc4)c4ccccc4)C(C)=C1C3(C)C)[C@]1(OC(C)=O)CO[C@@H]1C[C@@H]2O [PACLITAXEL] | – | 1.9 | – |
| CC(Nc1ncnc(N)c1C#N)C1=Nc2cccc(F)c2S(=O)(=O)N1c1ccccc1 (stereo not drawn) | 35 | 1220 | – |
| CC(C1=Nc2cccc(F)c2S(=O)(=O)N1c1ccccc1)n1cnc2c(N)ncnc21 (stereo not drawn) | 54 | 7200 | – |
| CCC(C1=Nc2ccccc2S(=O)(=O)N1c1ccc(OC(F)(F)F)cc1)n1cnc2c(N)ncnc21 (stereo not drawn) | > 3000 | – | – |
| CCC(Nc1ncnc(N)c1C#N)C1=Nc2cccc(Cl)c2S(=O)(=O)N1c1ccccc1 (stereo not drawn) | 12 | 1680 | – |
| CC(Nc1ncnc2[nH]cnc12)C1=Nc2ccccc2S(=O)(=O)N1c1cccc(C(F)(F)F)c1 (stereo not drawn) | > 3000 | – | – |
| CCC(C1=Nc2ccccc2S(=O)(=O)N1c1ccc(F)cc1)n1cnc2c(N)ncnc21 (stereo not drawn) | > 3000 | – | – |
| CC(Nc1ncnc2[nH]cnc12)C1=Nc2cccc(Cl)c2S(=O)(=O)N1c1ccccc1 (stereo not drawn) | 9.8 | 770 | – |
| CC[C@H](Nc1ncnc2[nH]cnc12)c1nc2cccc(F)c2c(=O)n1-c1ccccc1 [IDELALISIB] | – | 124 | half-life [9]: 31.1 min; AUC(0-t) [10]: 1400 ng·h/mL; Vd [11]: 0.884 L/kg; Cmax [13]: 2320 ng/mL; AUC(0-t) [14]: 3190 ng·h/mL; bioavailability [15]: 45.8%; half-life [16]: 61.8 min |
| CCC(Nc1ncnc2[nH]cnc12)C1=Nc2ccccc2S(=O)(=O)N1c1cccc(C(F)(F)F)c1 (stereo not drawn) | > 3000 | – | – |

The next lines start with results.

| IC50 [3] [nM] | GI50 [4] [nM] | SMILES | also measured |
| --- | --- | --- | --- |
| 7 | 70.3 | C[C@@H](Nc1ncnc(N)c1C#N)C1=Nc2cccc(Cl)c2S(=O)(=O)N1c1ccccc1 | Ratio IC50 [1]: > 714; IC50 [2]: 169 nM; IC50 [5]: > 5000 nM; IC50 [6]: 112 nM; Ratio IC50 [7]: 24; Ratio IC50 [8]: 16 |
| 81 | 2190 | CCC(Nc1ncnc2[nH]cnc12)C1=Nc2cccc(Cl)c2S(=O)(=O)N1c1ccccc1 (stereo not drawn) | – |
| 344 | – | CC(Nc1ncnc2[nH]cnc12)C1=Nc2ccccc2S(=O)(=O)N1c1ccccc1 (stereo not drawn) | – |
| 383 | – | CCC(Nc1nc(F)nc2[nH]cnc12)C1=Nc2cccc(F)c2S(=O)(=O)N1c1ccccc1 (stereo not drawn) | – |
| 3.2 | 187 | CC(Nc1ncnc(N)c1C#N)C1=Nc2cccc(Cl)c2S(=O)(=O)N1c1ccccc1 (stereo not drawn) | – |
| 92 | 4690 | CC(Nc1nc(F)nc2[nH]cnc12)C1=Nc2ccccc2S(=O)(=O)N1c1ccccc1 (stereo not drawn) | – |
| > 3000 | – | CCC(Nc1ncnc2[nH]cnc12)C1=Nc2ccccc2S(=O)(=O)N1c1ccc(OC(F)(F)F)cc1 (stereo not drawn) | – |
| 628 | – | CC(C1=Nc2ccccc2S(=O)(=O)N1c1ccc(F)cc1)n1cnc2c(N)ncnc21 (stereo not drawn) | – |
| 921 | – | CC(Nc1ncnc2[nH]cnc12)C1=Nc2ccccc2S(=O)(=O)N1c1cccnc1 (stereo not drawn) | – |
| > 3000 | – | CCC(Nc1ncnc2[nH]cnc12)C1=Nc2cccc(F)c2S(=O)(=O)N1c1ccccc1 (stereo not drawn) | – |
